Data set [1] has as its system Pseudomonas aeruginosa. Briefly: Disruption of proton gradient in Pseudomonas aeruginosa PAO1 membrane assessed as inhibition of tetracycline uptake at 25 uM measured every 1 min for 30 mins by fluorescence based assay. It is filed as organism-based. Particulars: Bacterial membrane.
The test system of data set [2] is Pseudomonas aeruginosa. The experiment in a line: Antimicrobial activity against XDR Pseudomonas aeruginosa PA264 infected in Galleria mellonella larvae assessed as survival rate at 25 mg/kg administered 2 hrs post-inoculation measured after 24 hrs relative to control. The data set is classed as functional, organism-based.
Data set [3] has as its system Pseudomonas aeruginosa. The experiment in a line: Increase in tetracycline uptake in Pseudomonas aeruginosa PAO1 membrane at 25 uM measured every 1 min for 30 mins by fluorescence based assay. It is filed as organism-based. Particulars: Bacterial membrane. Put shortly:
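P. aeruginosa PAO1 was grown to OD600 0.6, washed, and resuspended in ¼ volume of 10 mM HEPES, pH 7.2. Cells received varying compound concentrations together with fixed tetracycline. Fluorescence (ex 405 nm, em 535 nm) was recorded every 1 min for 30 min at room temperature. Experiments were done in triplicate and averages reported.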

The nature of data set [4]: Toxicity in Galleria mellonella larvae assessed as tolerability by measuring larvae deaths at 75 mg/kg incubated for 96 hrs relative to control. Particulars: in vivo. It is filed as organism-based.
A short description of data set [5]: Toxicity in Galleria mellonella larvae assessed as tolerability by measuring larvae deaths at 100 mg/kg incubated for 96 hrs relative to control. It is filed as organism-based. Particulars: in vivo.

The source made the active and inactive calls. The rule behind the calls is not given here.

Take `N#CC(C#N)=NNc1cccc(Cl)c1`: the inhibition result in data set [1] is “Active”.
COLISTIN [listing 1 of 2 here]: in data set [2], the Survival worked out at 0%. In addition, the result in data set [3] was Active.
Consider COLISTIN [listing 2 of 2 here], for which the results for the Activity in data set [4] and in data set [5] were 70% and 90%, respectively.

Values taken from ChEMBL document CHEMBL4354800, “Amphiphilic nebramine-based hybrids Rescue legacy antibiotics from intrinsic resistance in multidrug-resistant Gram-negative bacilli” (Eur J Med Chem, 2019).
